# Assay results from ChEMBL document CHEMBL1799942, “Design, synthesis and antifungal activities of novel 1,2,4-triazole derivatives” (2011).
# Tests used:
# Assay type in all cases: functional
# Aspergillus fumigatus = test: Antifungal activity against Aspergillus fumigatus after 7 days by micro-broth dilution method; conditions: 168 h
# In short: (§1)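 Broth microdilution following the NCCLS yeast reference method (M27-A2), run on clinical isolates of filamentous fungi. Compounds were dissolved in DMSO, serially diluted in growth medium, inoculated and incubated at 35 °C. Growth was read at 7 days. MIC80 is the first well with about 80% less growth than the drug-free well.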
# Trichophyton rubrum = test: Antifungal activity against Trichophyton rubrum after 7 days by micro-broth dilution method; conditions: 168 h; in short: as §1
# Nannizzia gypsea = test: Antifungal activity against Microsporum gypseum after 7 days by micro-broth dilution method; conditions: 168 h; in short: as §1
# [1] = Antifungal activity against Fonsecaea compacta by micro-broth dilution method; in short: as §1
# Candida parapsilosis = test: Antifungal activity against Candida parapsilosis ATCC 0306392 by micro-broth dilution method; conditions: Lodderomyces parapsilosis
# In short: (§2)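 Micro-broth dilution per NCCLS M27-A2. The C. parapsilosis strain is the ATCC 0306392 quality-control standard tested in each assay; the C. tropicalis strain is a clinical isolate. Compounds were in DMSO, serially diluted in growth medium, inoculated and incubated at 35 °C. MIC80 is the first well with about 80% growth reduction relative to the drug-free well.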
# Candida tropicalis = test: Antifungal activity against Candida tropicalis by micro-broth dilution method; in short: as §2
# Cryptococcus neoformans = test: Antifungal activity against Cryptococcus neoformans ATCC BLS108 after 72 hrs by micro-broth dilution method; conditions: ATCC BLS108, 72 h
# In short: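 NCCLS M27-A2 microdilution on the ATCC BLS108 quality-control strain, tested in every assay. Compounds were taken up in DMSO, serially diluted in growth medium, inoculated and incubated at 35 °C. Growth was scored at 72 h. MIC80 is the first well with about 80% lower growth than the drug-free control well.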
# Candida albicans = test: Antifungal activity against Candida albicans ATCC Y0109 after 24 hrs by micro-broth dilution method; conditions: ATCC Y0109, 24 h
# In short: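 Micro-broth dilution per NCCLS M27-A2 on the quality-control standard strain ATCC Y0109, included in each assay. Compounds were dissolved in DMSO, serially diluted in growth medium, inoculated and incubated at 35 °C, with growth read at 24 h. MIC80 is the first well showing roughly 80% growth reduction versus the drug-free well.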
SMILES,MIC80 (Aspergillus fumigatus),MIC80 (Trichophyton rubrum),MIC80 (Nannizzia gypsea),MIC80 [1],MIC80 (Candida parapsilosis),MIC80 (Candida tropicalis),MIC80 (Cryptococcus neoformans),MIC80 (Candida albicans)
CCCCCCCCCCCC(=O)Nc1ccc(N2CCN(CC(O)(Cn3cncn3)c3ccc(F)cc3F)CC2)cc1 (racemic),1 µg/mL,0.0625 µg/mL,0.0156 µg/mL,0.25 µg/mL,0.25 µg/mL,1 µg/mL,0.0625 µg/mL,0.0625 µg/mL
O=C(Nc1ccc(N2CCN(CC(O)(Cn3cncn3)c3ccc(F)cc3F)CC2)cc1)C(F)(F)Cl (racemic),1 µg/mL,0.0156 µg/mL,0.0039 µg/mL,0.0625 µg/mL,0.0039 µg/mL,0.0039 µg/mL,0.0625 µg/mL,0.00097 µg/mL
CCCCCCCCCC(=O)Nc1ccc(N2CCN(CC(O)(Cn3cncn3)c3ccc(F)cc3F)CC2)cc1 (racemic),1 µg/mL,0.0625 µg/mL,0.0156 µg/mL,1 µg/mL,1 µg/mL,0.25 µg/mL,0.0625 µg/mL,0.0156 µg/mL
O=C(Nc1ccc(N2CCN(CC(O)(Cn3cncn3)c3ccc(F)cc3F)CC2)cc1)C(F)(F)F (racemic),1 µg/mL,0.0156 µg/mL,0.0039 µg/mL,0.0156 µg/mL,0.0039 µg/mL,0.00097 µg/mL,0.0156 µg/mL,0.00097 µg/mL
CC(C)C(=O)Nc1ccc(N2CCN(CC(O)(Cn3cncn3)c3ccc(F)cc3F)CC2)cc1 (racemic),4 µg/mL,0.25 µg/mL,0.0625 µg/mL,0.25 µg/mL,0.0156 µg/mL,0.0156 µg/mL,1 µg/mL,0.0039 µg/mL
O=C(CCl)Nc1ccc(N2CCN(CC(O)(Cn3cncn3)c3ccc(F)cc3F)CC2)cc1 (racemic),4 µg/mL,0.0625 µg/mL,0.0625 µg/mL,0.0625 µg/mL,0.0156 µg/mL,0.0156 µg/mL,0.25 µg/mL,0.0039 µg/mL

# Now from value to compound:
MIC80 (Aspergillus fumigatus),MIC80 (Trichophyton rubrum),MIC80 (Nannizzia gypsea),MIC80 [1],MIC80 (Candida parapsilosis),MIC80 (Candida tropicalis),MIC80 (Cryptococcus neoformans),MIC80 (Candida albicans),SMILES
64 µg/mL,0.0156 µg/mL,0.0156 µg/mL,0.0625 µg/mL,0.0156 µg/mL,0.0156 µg/mL,0.25 µg/mL,0.0156 µg/mL,CC(C)(C)C(=O)Nc1ccc(N2CCN(CC(O)(Cn3cncn3)c3ccc(F)cc3F)CC2)c(F)c1 (racemic)
1 µg/mL,0.0156 µg/mL,0.25 µg/mL,0.25 µg/mL,0.25 µg/mL,0.0625 µg/mL,0.0625 µg/mL,0.0039 µg/mL,CCCCCC(=O)Nc1ccc(N2CCN(CC(O)(Cn3cncn3)c3ccc(F)cc3F)CC2)c(F)c1 (racemic)
64 µg/mL,0.0039 µg/mL,0.0156 µg/mL,0.0625 µg/mL,0.0625 µg/mL,0.0625 µg/mL,1 µg/mL,0.0156 µg/mL,O=C(Cc1ccccc1)Nc1ccc(N2CCN(CC(O)(Cn3cncn3)c3ccc(F)cc3F)CC2)c(F)c1 (racemic)
1 µg/mL,0.0156 µg/mL,0.0156 µg/mL,0.25 µg/mL,0.0156 µg/mL,0.0156 µg/mL,0.25 µg/mL,0.0156 µg/mL,CCCC(=O)Nc1ccc(N2CCN(CC(O)(Cn3cncn3)c3ccc(F)cc3F)CC2)c(F)c1 (racemic)
> 64 µg/mL,0.0039 µg/mL,0.0039 µg/mL,0.0625 µg/mL,0.0156 µg/mL,0.0156 µg/mL,0.0625 µg/mL,0.00097 µg/mL,CCCCCCC(=O)Nc1ccc(N2CCN(CC(O)(Cn3cncn3)c3ccc(F)cc3F)CC2)cc1 (racemic)
1 µg/mL,0.0039 µg/mL,0.0625 µg/mL,0.25 µg/mL,0.0625 µg/mL,0.0625 µg/mL,0.25 µg/mL,0.0625 µg/mL,CCCCCCCC(=O)Nc1ccc(N2CCN(CC(O)(Cn3cncn3)c3ccc(F)cc3F)CC2)c(F)c1 (racemic)
1 µg/mL,0.25 µg/mL,0.25 µg/mL,1 µg/mL,0.25 µg/mL,0.25 µg/mL,1 µg/mL,0.0156 µg/mL,CCCCC(=O)Nc1ccc(N2CCN(CC(O)(Cn3cncn3)c3ccc(F)cc3F)CC2)c(F)c1 (racemic)
4 µg/mL,0.0625 µg/mL,0.25 µg/mL,0.25 µg/mL,0.0156 µg/mL,0.0156 µg/mL,1 µg/mL,0.0156 µg/mL,CCC(=O)Nc1ccc(N2CCN(CC(O)(Cn3cncn3)c3ccc(F)cc3F)CC2)cc1 (racemic)
